This is an account of results in PMC8775362 (Molecular pharmaceutics, 2021).

Data set [1] concerns the target MDM2. The settings on record: cited from earlier work.
The subject of data set [2] is SJSA-1 human osteosarcoma cells. Kind of data set: Cell uptake and specificity of [^18F]6 in SJSA-1 cells. It counts as cell-based. Summed up: (§1)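 Cells (HepG2 in MEM, SJSA-1 in RPMI 1640, both with 10% FBS) were seeded at 2×10^5/well and held overnight at 37°C. Medium was swapped for serum-free medium holding 18.5 kBq tracer; incubation was at 37°C for 0.5, 1 or 2 h. Blocking used unlabeled parent inhibitor, either 5–50 µM for 1 h or 25 µM for the time course.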

For data set [3], the system named is HepG2 human hepatocellular carcinoma cells. Kind of data set: Cell uptake and specificity of [^18F]6 in HepG2 cells. Type of data set: cell-based. Summed up:
as §1

Data set [4] concerns P-glycoprotein. Conditions: neuroblastoma cells; cited from earlier work.
The conditions of data set [5]: cited from earlier work.

Where two headings read alike, the source gives them in different places. Non-standard residues stand in square brackets, D forms with d. Residues, ends and D or L forms follow the SMILES beside them. *: point of attachment. 5FAM = O=C1OC2(c3ccc(O)cc3Oc3cc(O)ccc32)c2ccc(C(=O)*)cc21; Trp(6-Cl) = N[C@@H](Cc1c[nH]c2cc(Cl)ccc12)C(=O)O; pY = N[C@@H](Cc1ccc(OP(=O)(O)O)cc1)C(=O)O; Ac3c = NC1(C(=O)O)CC1; Aib = CC(C)(N)C(=O)O; βAla = NCCC(=O)O A value given as a limit tells only on which side of the number the result lay.

As a reminder, the Kd is a measure of binding affinity in units of concentration. Regarding `CSCC[C@H](NC(=O)[C@H](Cc1ccccc1)NC(=O)CCNC(=O)CCNC(=O)c1ccc2c(c1)C(=O)OC21c2ccc(O)cc2Oc2cc(O)ccc21)C(=O)NC(C)(C)C(=O)N[C@@H](Cc1ccc(OP(=O)(O)O)cc1)C(=O)N[C@@H](Cc1c[nH]c2cc(Cl)ccc12)C(=O)N[C@@H](CCC(=O)O)C(=O)NC1(C(=O)N[C@@H](CC(C)C)C(=O)N[C@@H](CC(N)=O)C(N)=O)CC1` [5-FAM-PMDM6] ({5FAM-βAla-βAla}-FM[Aib][pY][Trp(6-Cl)]E[Ac3c]LN-NH2; N-terminus and C-terminus assumed), the equilibrium dissociation constant (Kd) in data set [1] (read-out: binding affinity (Kd) towards MDM2, literature, same assay) is 1 ± 0.1 nM.

A word on the IC50: it is the concentration that gives 50% inhibition. On to `CC(C)[C@@H](CS(=O)(=O)C(C)C)N1C(=O)[C@@](C)(CC(=O)O)C[C@H](c2cccc(Cl)c2)[C@H]1c1ccc(Cl)cc1` [AMG232], for which, in data set [1] (read-out: IC50 inhibiting the MDM2-p53 interaction), the IC50 was […].

As usually defined, the inhibition is the change of the read-out against control, counted positive when it falls. Consider `COc1cc(C(=O)O)ccc1NC(=O)[C@@H]1N[C@@H](CC(C)(C)C)[C@](C#N)(c2ccc(Cl)cc2F)[C@H]1c1cccc(Cl)c1F` [RG7388, Idasanutlin], for which the inhibition at 50 µM was above 80% in data set [2] (Homo sapiens, SJSA-1, 1 h, read-out: inhibition of [^18F]6 uptake) and above 80% in data set [3] (Homo sapiens, HepG2, 1 h, read-out: inhibition of [^18F]6 uptake). Moreover, the “effect of blocking on [^18F]6 uptake” value is “significantly decreased” in data set [2] (SJSA-1, 25 μM RG7388, all time points 30-120 min) and “significantly decreased” in data set [3] (HepG2, 25 μM RG7388, all time points 30-120 min). Further, in data set [1] (read-out: IC50 disrupting the MDM2-p53 interaction), the IC50 is […]. For the same compound, the “substrate of P-glycoprotein” value in data set [4] is on record as “not a good substrate”. For the same compound, the “stability in humans in vivo” value in data set [5] is “fully stable”.

In the case of `COc1ccc2[nH]c3c(-c4cccc5ccccc45)nccc3c2c1` [SP-141], the Kd in data set [1] (read-out: binding affinity Kd) was 43 nM.
